Data reported in ChEMBL document CHEMBL4431376, “CZ415, a Highly Selective mTOR Inhibitor Showing in Vivo Efficacy in a Collagen Induced Arthritis Model” (ACS Med Chem Lett, 2016).
Converted amounts (≈) assume the structure as drawn.

Tests used:
[1] = Intrinsic clearance in pooled cryopreserved dog hepatocytes at 1 uM incubated up to 90 mins by LC-MS/MS analysis; assay type: ADME, cell-based, Canis lupus familiaris, Hepatocyte; conditions: 1.5 h
Procedure, shortened: (§1)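 Metabolic stability was assessed in liver microsomes (rat, dog, human) and hepatocytes (dog, human). Intrinsic clearance was calculated as μL/min/g liver.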

Mus musculus [2] = organism: Mus musculus; assay: animal or person; conditions: C57BL/6J
Mus musculus [3] = assay: Time duration for free plasma concentration stays above invitro EC50 for human whole blood in DBA/1 OlaHsd mouse immunized with bovine type2 collagen in Freund's complete adjuvant at 10 mg/kg, po bid administered starting on day 22 post immunization measured on day 31 post immunization; assay type: ADME, organism-based; conditions: in vivo
Procedure, shortened: (§2)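 Blood drug levels were measured on study day 31 in CIA mice dosed at 10 mg/kg PO bid (n = 10), with vehicle 5% DMSO/95% (10% kleptose). AUC and Cmax were derived from these levels. Time above EC50 was judged against the human whole-blood IFNγ assay EC50 and the anti-CD3 mouse PK/PD EC50.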

[4] = Mutagenicity in Salmonella typhimurium by Ames test; assay type: toxicity; conditions: salmonella enterica subsp. enterica serovar typhimurium
Cytochrome P450 2C8 = molecular target: T1, Cytochrome P450 2C8 (Homo sapiens, UniProt P10632); assay: Inhibition of CYP2C8 in human liver microsomes; assay type: ADME
T1 sequence (P10632 whole entry): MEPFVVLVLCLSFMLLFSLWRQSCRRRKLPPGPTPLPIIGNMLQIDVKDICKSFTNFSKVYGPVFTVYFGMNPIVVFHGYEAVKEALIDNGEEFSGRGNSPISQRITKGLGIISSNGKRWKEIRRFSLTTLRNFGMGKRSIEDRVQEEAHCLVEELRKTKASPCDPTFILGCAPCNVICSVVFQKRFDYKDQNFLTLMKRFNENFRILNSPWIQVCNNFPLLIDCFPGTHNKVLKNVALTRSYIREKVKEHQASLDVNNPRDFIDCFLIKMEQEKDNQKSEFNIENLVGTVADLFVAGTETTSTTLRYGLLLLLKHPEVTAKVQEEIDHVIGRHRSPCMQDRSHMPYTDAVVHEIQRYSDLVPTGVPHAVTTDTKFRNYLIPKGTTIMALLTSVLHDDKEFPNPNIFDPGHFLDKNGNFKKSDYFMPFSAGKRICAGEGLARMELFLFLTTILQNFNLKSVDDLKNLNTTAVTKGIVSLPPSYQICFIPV

[5] = Intrinsic clearance in pooled human liver microsomes at 1 uM incubated up to 40 mins in presence of NADPH by LC-MS/MS analysis; assay type: ADME, Microsome; procedure, shortened: as §1
Cytochrome P450 3A4 [6] = molecular target: T2, Cytochrome P450 3A4 (Homo sapiens, UniProt P08684); assay: Induction of CYP3A4 in […] at 10 uM; assay type: ADME
Procedure, shortened: (§3)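 CYP3A4 induction tested at 10 μM. Time-dependent inhibition of CYP3A4 tested at up to 50 μM.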

[7] = Plasma clearance in Sprague-Dawley rat at 1 mg/kg, iv as bolus dose or 3 mg/kg, po administered through gavage measured up to 8 hrs by LC-MS/MS analysis relative to liver blood flow; assay type: ADME, organism-based; conditions: in vivo
Procedure, shortened: (§4)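 Rats (n = 3 per route) given a 1 mg/kg intravenous bolus or 3 mg/kg as an oral solution. Vehicle was 5% DMSO/95% (10% Kleptose). Plasma concentration was followed over time to derive PK parameters and oral bioavailability. Clearance was also expressed relative to liver blood flow.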

Cytochrome P450 3A4 [8] = molecular target: T2, Cytochrome P450 3A4; assay: Time-dependent inhibition of CYP3A4 in human liver microsomes at 50 uM; assay type: ADME; procedure, shortened: as §3
Cytochrome P450 2D6 = Cytochrome P450 2D6 (Homo sapiens, UniProt P10635); assay: Inhibition of CYP2D6 in human liver microsomes; assay type: ADME
[9] = Oral bioavailability in Sprague-Dawley rat at 3 mg/kg administered through gavage measured up to 8 hrs by LC-MS/MS analysis; assay type: ADME, organism-based; conditions: in vivo; procedure, shortened: as §4
[10] = Protein binding in mouse plasma; assay type: ADME, cell-free; conditions: read-out: PPB (converted)
Procedure, shortened: (§5)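 Plasma protein binding was determined in rat, mouse and human plasma, expressed as % bound.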

[11] = Blood clearance in Sprague-Dawley rat at 1 mg/kg, iv as bolus dose or 3 mg/kg, po administered through gavage measured up to 8 hrs by LC-MS/MS analysis; assay type: ADME, organism-based; conditions: whole blood; procedure, shortened: as §4
[12] = Protein binding in human plasma; assay type: ADME, cell-free; conditions: read-out: PPB (converted); procedure, shortened: as §5
[13] = Solubility of compound in fed state simulated intestinal fluid; assay type: physicochemical
Procedure, shortened: (§6)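 logD measured at pH 7.4. Kinetic solubility measured by CLND. Solubility also measured in FaSSIF and FeSSIF biorelevant media.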

[14] = Distribution coefficient, logD of compound at pH 7.4; assay type: physicochemical; conditions: octanol/water; procedure, shortened: as §6
Cytochrome P450 3A4 [15] = molecular target: T2, Cytochrome P450 3A4; assay: Inhibition of CYP3A4 in human liver microsomes; assay type: ADME
[16] = Kinetic solubility of compound by chemiluminescent nitrogen detection method; assay type: physicochemical; conditions: read-out: Kinetic_solubility; procedure, shortened: as §6
Mus musculus [17] = assay: Time duration for free plasma concentration stays above invivo EC50 in DBA/1 OlaHsd mouse immunized with bovine type2 collagen in Freund's complete adjuvant at 10 mg/kg, po bid administered starting on day 22 post immunization measured on day 31 post immunization; assay type: ADME, organism-based; conditions: in vivo; procedure, shortened: as §2
[18] = Volume of distribution at steady state in Sprague-Dawley rat at 1 mg/kg, iv as bolus dose or 3 mg/kg, po administered through gavage measured up to 8 hrs by LC-MS/MS analysis; assay type: ADME, organism-based; conditions: in vivo, read-out: Vdss; procedure, shortened: as §4
Lymphoma cell line [19] = assay: Genotoxicity in mouse lymphoma cells in presence of rat liver S9 fraction; assay type: toxicity, cell-based
Lymphoma cell line [20] = assay: Genotoxicity in mouse lymphoma cells in absence of rat liver S9 fraction; assay type: toxicity, cell-based

T2 sequence (P08684 whole entry): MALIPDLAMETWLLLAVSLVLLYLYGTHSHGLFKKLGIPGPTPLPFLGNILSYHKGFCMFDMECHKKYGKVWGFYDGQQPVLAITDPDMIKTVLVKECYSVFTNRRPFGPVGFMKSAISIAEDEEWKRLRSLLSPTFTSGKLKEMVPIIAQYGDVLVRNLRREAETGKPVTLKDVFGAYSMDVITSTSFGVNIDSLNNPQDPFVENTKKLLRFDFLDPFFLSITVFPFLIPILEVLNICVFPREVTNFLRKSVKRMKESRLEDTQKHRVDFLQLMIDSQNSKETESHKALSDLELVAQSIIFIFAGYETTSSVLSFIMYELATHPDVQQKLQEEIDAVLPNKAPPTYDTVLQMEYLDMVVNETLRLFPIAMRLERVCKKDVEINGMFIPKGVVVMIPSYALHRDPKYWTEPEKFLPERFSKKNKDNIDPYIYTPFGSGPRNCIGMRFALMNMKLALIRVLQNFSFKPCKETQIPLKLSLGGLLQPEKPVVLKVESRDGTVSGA
Chain of Cytochrome P450 2D6 (P10635 whole entry): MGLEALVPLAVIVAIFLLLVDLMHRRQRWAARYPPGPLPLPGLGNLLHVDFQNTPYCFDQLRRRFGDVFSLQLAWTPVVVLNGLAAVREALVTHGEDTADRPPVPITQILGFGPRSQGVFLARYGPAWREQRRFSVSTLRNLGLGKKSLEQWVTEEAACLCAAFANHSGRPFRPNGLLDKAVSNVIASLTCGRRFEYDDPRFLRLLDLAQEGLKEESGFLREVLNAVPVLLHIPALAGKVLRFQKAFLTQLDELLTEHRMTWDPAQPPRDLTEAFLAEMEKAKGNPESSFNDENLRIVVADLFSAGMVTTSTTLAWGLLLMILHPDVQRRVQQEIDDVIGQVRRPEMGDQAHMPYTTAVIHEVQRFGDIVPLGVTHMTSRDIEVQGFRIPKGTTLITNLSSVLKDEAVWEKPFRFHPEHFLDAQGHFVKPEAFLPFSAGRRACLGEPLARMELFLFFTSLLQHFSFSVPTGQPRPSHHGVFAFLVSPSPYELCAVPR

- CLH [1]: < 0.8 µL/min/g
- EC50 (Mus musculus [2]): 55 nM
- Time (Mus musculus [3]): <= 8 hr
- inhibition (INH) (Cytochrome P450 2C8): Not Active
- CLH [5]: 1.5 µL/min/g
- Activity (Cytochrome P450 3A4 [6]): Not Active
- CL [7]: 45%
- TDI (Cytochrome P450 3A4 [8]): Not Active
- inhibition (INH) (Cytochrome P450 2D6): Not Active
- bioavailability [9]: 44%
- fraction unbound [10]: 0.11
- clearance [11]: 41 mL/min/kg
- fraction unbound [12]: 0.19
- solubility [13]: 60.1 µg/mL (≈ 131 µM)
- logD [14]: 4.31
- inhibition (INH) (Cytochrome P450 3A4 [15]): Not Active
- solubility kinetic [16]: 150 µM (≈ 68.7 µg/mL)
- Time (Mus musculus [17]): <= 8 hr
- Vd [18]: 3.1 L/kg
SMILES: CCNC(=O)Nc1ccc(-c2nc(N3CCOC[C@@H]3C)c3c(n2)C(C)(C)S(=O)(=O)C3)cc1
- Activity [4]: Non-Toxic
- Activity (Lymphoma cell line [19]): Non-Toxic
- Activity (Lymphoma cell line [20]): Non-Toxic
